What was measured:
[1] = Total clearance in Beagle dog at 2 mg/kg, iv and 5 mg/kg, po by WinNonlin non-compartmental analysis; assay type: ADME, organism-based, Canis lupus familiaris; details: in vivo
[2] = Volume of distribution at steady state in Sprague-Dawley rat at 2 mg/kg, iv and 5 mg/kg, po by WinNonlin non-compartmental analysis; assay type: ADME, organism-based; details: in vivo, read-out: Vdss
Summary of the method: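 Pharmacokinetics were determined in male Sprague–Dawley rats.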

[3] = Cytotoxicity in rat kidney fibroblasts; parameters: species or system Fibroblast
[4] = Mitochondrial toxicity in human HepG2 cells assessed as increase in lactate production up to 10 uM measured for 14 days; assay type: cell-based, Mitochondria; details: hepg2, 336 h
[5] = tested on: Hepatitis C virus; experiment: Antiviral activity against Hepatitis C virus genotype 2a infected in human HuH7 cells assessed as inhibition of subgenomic replicon RNA replication after 72 hrs by luciferase reporter assay; assay type: functional, cell-based, Hepacivirus hominis; details: Huh-7, 72 h
[6] = tested on: Hepatocyte; experiment: Drug anabolism in human hepatocytes assessed as compound level at 10 uM after 24 hrs measured per million cells by mass spectrometer analysis; assay type: ADME, cell-based
[7] = Inhibition of C-terminal His6-tagged and C-terminal 21 amino acids truncated Hepatitis C virus genotype 5a SA13 NS5B RNA-dependent RNA polymerase activity using polyU or polyC RNA as template by microbeta plate reader analysis
[8] = Volume of distribution at steady state in cynomolgus monkey at 2 mg/kg, iv and 5 mg/kg, po by WinNonlin non-compartmental analysis; assay type: ADME, organism-based, Macaca fascicularis; details: in vivo, read-out: Vdss
[9] = Drug anabolism in dog hepatocytes assessed as monophosphate level at 10 uM after 24 hrs measured per million cells by mass spectrometer analysis; assay type: ADME, cell-based, Canis lupus familiaris, Hepatocyte
[10] = tested on: Hepatitis C virus; experiment: Antiviral activity against Hepatitis C virus genotype 5a infected in human HuH7 cells assessed as inhibition of subgenomic replicon RNA replication after 72 hrs by luciferase reporter assay; assay type: functional, cell-based, Hepacivirus hominis; details: Huh-7, 72 h
[11] = tested on: Hepatocyte; experiment: Drug anabolism in human hepatocytes assessed as monophosphate level at 10 uM after 24 hrs measured per million cells by mass spectrometer analysis; assay type: ADME, cell-based
[12] = tested on: Hepatocyte; experiment: Drug anabolism in rat hepatocytes assessed as triphosphate level at 10 uM after 24 hrs measured per million cells by mass spectrometer analysis; assay type: ADME, cell-based
[13] = tested on: Salmonella typhimurium; experiment: Genotoxicity in Salmonella typhimurium by Ames test; assay type: toxicity, organism-based; details: salmonella enterica subsp. enterica serovar typhimurium
[14] = Inhibition of N-terminal His6-tagged Hepatitis C virus genotype 1b isolate Con1 NS5B RNA-dependent RNA polymerase activity by plate reader analysis
[15] = Drug anabolism in dog hepatocytes assessed as diphosphate level at 10 uM after 24 hrs measured per million cells by mass spectrometer analysis; assay type: ADME, cell-based, Canis lupus familiaris, Hepatocyte
[16] = tested on: Hepatocyte; experiment: Drug anabolism in rat hepatocytes assessed as diphosphate level at 10 uM after 24 hrs measured per million cells by mass spectrometer analysis; assay type: ADME, cell-based
[17] = tested on: Hepatitis C virus; experiment: Antiviral activity against Hepatitis C virus genotype 4a infected in human HuH7 cells assessed as inhibition of subgenomic replicon RNA replication after 72 hrs by luciferase reporter assay; assay type: functional, cell-based, Hepacivirus hominis; details: Huh-7, 72 h
[18] = tested on: Hepatocyte; experiment: Drug anabolism in rat hepatocytes assessed as compound level at 10 uM after 24 hrs measured per million cells by mass spectrometer analysis; assay type: ADME, cell-based
[19] = Inhibition of myeloid progenitor proliferation in human bone marrow cells up to 100 uM; assay type: cell-based; details: bone marrow cell
[20] = Total clearance in Sprague-Dawley rat at 2 mg/kg, iv and 5 mg/kg, po by WinNonlin non-compartmental analysis; assay type: ADME, organism-based; details: in vivo
Summary of the method: (§1)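 PK study animals were male Sprague–Dawley rats.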

[21] = Volume of distribution at steady state in Beagle dog at 2 mg/kg, iv and 5 mg/kg, po by WinNonlin non-compartmental analysis; assay type: ADME, organism-based, Canis lupus familiaris; details: in vivo, read-out: Vdss
[22] = Inhibition of C-terminal His6-tagged and C-terminal 21 amino acids truncated Hepatitis C virus genotype 1a H77 NS5B RNA-dependent RNA polymerase activity using polyU or polyC RNA as template by microbeta plate reader analysis; parameters: species or system Hepatitis C virus (isolate H77)
[23] = Cytotoxicity against human HuH7 cells by MTT assay; assay type: cell-based, Huh-7
Summary of the method: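 Huh-7-derived HCV replicon cell lines were used, with MTT as the vital dye read-out.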

[24] = Cytotoxicity in rat heart myoblasts; parameters: species or system Myoblast
[25] = Drug anabolism in human HuH7 cells assessed as monophosphate level at 10 uM after 24 hrs measured per million cells by mass spectrometer analysis; assay type: ADME, cell-based; details: huh-7, 24 h
[26] = Inhibition of C-terminal His6-tagged and C-terminal 21 amino acids truncated Hepatitis C virus genotype 3a VRL-69 NS5B RNA-dependent RNA polymerase activity using polyU or polyC RNA as template by microbeta plate reader analysis; parameters: species or system Hepatitis C virus subtype 3a
[27] = Inhibition of C-terminal His6-tagged and C-terminal 21 amino acids truncated Hepatitis C virus genotype 7a QC69 NS5B RNA-dependent RNA polymerase activity using polyU or polyC RNA as template by microbeta plate reader analysis; parameters: species or system Hepacivirus hominis
[28] = tested on: Hepatitis C virus; experiment: Antiviral activity against Hepatitis C virus genotype 1b infected in human HuH7 cells assessed as inhibition of subgenomic replicon RNA replication after 72 hrs by luciferase reporter assay; assay type: functional, cell-based, Hepacivirus hominis; details: Huh-7, 72 h
[29] = tested on: Hepatocyte; experiment: Drug anabolism in human hepatocytes assessed as triphosphate level at 10 uM after 24 hrs measured per million cells by mass spectrometer analysis; assay type: ADME, cell-based
[30] = tested on: Hepatitis C virus; experiment: Antiviral activity against Hepatitis C virus genotype 1a infected in human HuH7 cells assessed as inhibition of subgenomic replicon RNA replication after 72 hrs by luciferase reporter assay; assay type: functional, cell-based, Hepacivirus hominis; details: subtype 1a, Huh-7, 72 h
[31] = tested on: Rattus norvegicus; experiment: Toxicity in rat assessed as animal death up to 400 mg/kg, po administered as single dose; assay type: organism-based; parameters: dose 400 mg/kg, route oral; details: in vivo
[32] = Cmax in Sprague-Dawley rat at 5 mg/kg, po by WinNonlin non-compartmental analysis; assay type: ADME, organism-based; parameters: dose 5 mg/kg, route oral; details: in vivo; summary of the method: as §1
[33] = Cmax in Beagle dog at 5 mg/kg, po by WinNonlin non-compartmental analysis; assay type: ADME, organism-based, Canis lupus familiaris; parameters: dose 5 mg/kg, route oral; details: in vivo
[34] = tested on: Hepatitis C virus; experiment: Antiviral activity against Hepatitis C virus genotype 6a infected in human HuH7 cells assessed as inhibition of subgenomic replicon RNA replication after 72 hrs by luciferase reporter assay; assay type: functional, cell-based, Hepacivirus hominis; details: Huh-7, 72 h
[35] = Drug anabolism in human HuH7 cells assessed as compound level at 10 uM after 24 hrs measured per million cells by mass spectrometer analysis; assay type: ADME, cell-based; details: huh-7, 24 h
[36] = tested on: Hepatocyte; experiment: Drug anabolism in human hepatocytes assessed as diphosphate level at 10 uM after 24 hrs measured per million cells by mass spectrometer analysis; assay type: ADME, cell-based
[37] = Mitochondrial toxicity in human HepG2 cells assessed as decrease in mitochondrial DNA content up to 10 uM measured for 14 days; assay type: cell-based, Mitochondria; details: hepg2, 336 h
[38] = tested on: Hepatocyte; experiment: Drug anabolism in rat hepatocytes assessed as monophosphate level at 10 uM after 24 hrs measured per million cells by mass spectrometer analysis; assay type: ADME, cell-based
[39] = Inhibition of C-terminal His6-tagged and C-terminal 21 amino acids truncated Hepatitis C virus genotype 2a JFH-1 NS5B RNA-dependent RNA polymerase activity using polyU or polyC RNA as template by microbeta plate reader analysis; parameters: species or system Hepatitis C virus JFH-1
[40] = Total clearance in cynomolgus monkey at 2 mg/kg, iv and 5 mg/kg, po by WinNonlin non-compartmental analysis; assay type: ADME, organism-based, Macaca fascicularis; details: in vivo
[41] = Drug anabolism in human HuH7 cells assessed as triphosphate level at 10 uM after 24 hrs measured per million cells by mass spectrometer analysis; assay type: ADME, cell-based; details: huh-7, 24 h
[42] = tested on: Hepatitis C virus; experiment: Antiviral activity against Hepatitis C virus genotype 2b infected in human HuH7 cells assessed as inhibition of subgenomic replicon RNA replication after 72 hrs by luciferase reporter assay; assay type: functional, cell-based, Hepacivirus hominis; details: Huh-7, 72 h
[43] = tested on: Hepatitis C virus; experiment: Antiviral activity against Hepatitis C virus genotype 3a infected in human HuH7 cells assessed as inhibition of subgenomic replicon RNA replication after 72 hrs by luciferase reporter assay; assay type: functional, cell-based, Hepacivirus hominis; details: Huh-7, 72 h
[44] = Cytotoxicity in rat liver epithelial cells; assay type: cell-based, Epithelial cell
[45] = Drug anabolism in human HuH7 cells assessed as diphosphate level at 10 uM after 24 hrs measured per million cells by mass spectrometer analysis; assay type: ADME, cell-based; details: huh-7, 24 h
[46] = Drug anabolism in dog hepatocytes assessed as compound level at 10 uM after 24 hrs measured per million cells by mass spectrometer analysis; assay type: ADME, cell-based, Canis lupus familiaris, Hepatocyte
[47] = Inhibition of erythroid progenitor proliferation in human bone marrow cells up to 100 uM; assay type: cell-based; details: bone marrow cell
[48] = Drug anabolism in dog hepatocytes assessed as triphosphate level at 10 uM after 24 hrs measured per million cells by mass spectrometer analysis; assay type: ADME, cell-based, Canis lupus familiaris, Hepatocyte
[49] = Cmax in cynomolgus monkey at 5 mg/kg, po by WinNonlin non-compartmental analysis; assay type: ADME, organism-based, Macaca fascicularis; parameters: dose 5 mg/kg, route oral; details: in vivo

C[C@@]1(O)[C@H](O)[C@@H](CO)O[C@H]1c1ccc2c(N)ncnn12
clearance [1]: 11.4 mL/min/kg
Vd [2]: 4.19 L/kg
CC50 [3]: > 250000 nM
Activity [4]: Non-toxic
EC50 [5]: 630 nM
Drug metabolism [6]: 46.2 pmol
IC50 [7]: 480 nM
Vd [8]: 2.43 L/kg
Drug metabolism [9]: 7 pmol
EC50 [10]: 820 nM
Drug metabolism [11]: 27.6 pmol
Drug metabolism [12]: 49.9 pmol
Activity [13]: Non-toxic
IC50 [14]: 370 nM
Drug metabolism [15]: 8.3 pmol
Drug metabolism [16]: 9.7 pmol
EC50 [17]: 880 nM
Drug metabolism [18]: 16.9 pmol
Activity [19]: Non-toxic
clearance [20]: 18.8 mL/min/kg
Vd [21]: 5.22 L/kg
IC50 [22]: 570 nM
CC50 [23]: > 100000 nM
CC50 [24]: > 250000 nM
Drug metabolism [25]: 3.36 pmol
IC50 [26]: 500 nM
IC50 [27]: 810 nM
EC50 [28]: 1600 nM
Drug metabolism [29]: 487 pmol
EC50 [30]: 760 nM
Activity [31]: Toxic
Cmax [32]: 2380 nM
Cmax [33]: 8360 nM
EC50 [34]: 1000 nM
Drug metabolism [35]: 31.8 pmol
Drug metabolism [36]: 40.5 pmol
Activity [37]: Non-toxic
Drug metabolism [38]: 7.3 pmol
IC50 [39]: 390 nM
clearance [40]: 20.5 mL/min/kg
Drug metabolism [41]: 9.33 pmol
EC50 [42]: 410 nM
EC50 [43]: 420 nM
CC50 [44]: 190000 nM
Drug metabolism [45]: 0.53 pmol
Drug metabolism [46]: 29.7 pmol
Activity [47]: Non-toxic
Drug metabolism [48]: 51.2 pmol
Cmax [49]: 820 nM
